# Screens from PubChem.
# proCasp3 act: activates human procaspase-3. P42574. recombinant procaspase-3 D3A, Ac-DEVD-pNA absorbance 405 nm. activation, % at 8.5 µM. 330,000 tested, 0.11% active. AID 463141;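 active = activation above the mean of all tested compounds plus 3 SD, cut at about 21% in these data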;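 note: 0% = DMSO alone and 100% = DMSO wells spiked with extra 5 µM PC-3 D3A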
#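 Test system: Procaspase-3 D3A mutant; medium: Zinc-free HEPES/NaCl buffer with 0.01% Triton X-100 at pH 7.4; reagent: DEVD-pNA substrate; doses: one concentration, 8.5 µM nominal, 0.8% DMSO; times: 1 h preincubation plus 2 h reaction at 25 °C; signal: Epi-absorbance at 405 nm of released p-nitroaniline, 0 and 120 min; replicates: singlicate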
# ZTA counter: counter-screen for EBNA-1 inhibitors: inhibitors of Epstein-Barr virus ZTA | ZTA-DNA binding, fluorescence polarization | inhibition, % at 11 µM | 320,000 tested, 0.15% active; in the data active = inhibition above about 33%
# Apaf-1 inh: blocks human Apaf-1 apoptosome activity. O14727. reconstituted apoptosome caspase-3 activity, DEVD-Rh110 fluorescence. inhibition, % at 20 µM. 330,000 tested, 0.71% active. AID 489030; active = inhibition of at least 40% at 20 µM;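 note: plate controls were DMSO wells for no effect and DEVD-CHO caspase inhibitor wells for full effect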
#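 Material: cell-free apoptosome with Apaf-1, procaspase-3 and caspase-9; Buffer or medium: Hepes pH 7.5 with detergent and BSA; Reagent: cytochrome c trigger plus (Z-DEVD)2-Rh110 caspase-3 substrate; Times: compound with Apaf-1, dATP, procaspase-3 30 min, then 50 min reaction, room temperature; Technique: Rh110 fluorescence intensity.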
# GSTO1 inh: counter-screen for RBBP9 inhibitors: inhibitors of human GSTO1; 300,000 tested, 1.1% active; P78417; inhibition, % at 5.96 µM; recombinant GSTO1, activity-based probe fluorescence polarization;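 active = inhibition above the campaign mean inhibition plus 3 SD, cut at about 35% in these data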;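 note: 0% = GSTO1-1 with DMSO and 100% = wells lacking GSTO1-1 enzyme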
# procasp7 counter: activates human procaspase-7, counter-screen for procaspase-3 activators; P55210; recombinant procaspase-7, Ac-DEVD-pNA absorbance 405 nm; D23A/D198A/D206A triple mutant, cannot self-cleave; scale: DMSO 0, 5 µM enzyme 100; activation, % at 8.5 µM; 330,000 tested, 0.093% active; AID 463210;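 active = percent activation above the screen-wide mean plus 3 SD, cut at about 25% in these data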
#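 Assay system: Uncleavable procaspase-7 mutant enzyme; Input: 2 µM procaspase-7 mutant as dispensed; Also added: DEVD-pNA substrate; Medium: Zinc-free HEPES pH 7.4 with 300 mM NaCl, 0.01% Triton X-100; Timing: 1 h compound preincubation, 2 h substrate cleavage, 25 °C; Measured by: Epi-absorbance of released pNA at 405 nm, two timepoints.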
# EBNA-1 inh: blocks EBNA-1 binding to DNA; EBNA-1 DNA binding, fluorescence polarization; inhibition, % at 14.8 µM; 300,000 tested, 0.34% active; AID 1950; in the data active = inhibition above about 28%
# * hit, by the source's call; / = not tested or not shown. Most compounds without a hit are left out; they make up all but 1.8% or so of the library.
SMILES,proCasp3 act,ZTA counter,Apaf-1 inh,GSTO1 inh,procasp7 counter,EBNA-1 inh
C[C@@H](c1ccccc1)N1C[C@H]2CCCN2c2cc(Br)ccc2S1(=O)=O,2,/,16,/,9,/
Oc1ccc2c(c1)C1CCCC1(N1CCOCC1)O2 (configuration not stated),2,-7,2,42*,-1,-2
Cc1ccccc1CN1CCC(n2nccc2NC(=O)CCOc2ccccc2)CC1,2,4,20,-1,6,-11
O=C(O)CC(c1ccccc1)N1C(=O)c2ccccc2C1=O (configuration not stated),-5,1,-7,-2,5,-9
COc1ccc(Sc2ccccc2CN(C)C)cc1OC,6,4,5,10,-6,0
Nc1c(O)cccc1C(=O)O,-12,3,53*,76*,-12,1
Cc1ccc(S(=O)(=O)N2CCOCC2)cc1NC(=O)COC(=O)CNC(=O)c1ccc(C(C)(C)C)cc1,3,-12,17,35*,-8,-7
CCOC(=O)Nc1ccc(C)cc1NC(=O)OCC,-3,-14,-6,6,3,4
Cc1ccc(C2C(C#N)=C(N)Oc3n[nH]c(-c4ccccc4)c32)o1 (configuration not stated),3,-17,/,45*,5,1
O=C1Cc2ccccc2C(=O)N1OCc1ccc(Cl)cc1Cl,-7,2,68*,11,-1,-7
COc1ccc(CCN(C)C(=O)C2CCN(Cc3ccc(C)cc3)CC2)cc1OC,-5,9,2,2,10,3
COc1ccc(Br)cc1CNc1ccc2[nH]c(=O)[nH]c2c1,-8,-1,5,-10,-5,-14
COc1ccc(C(=O)N(C)Cc2ccccn2)cc1OC1CCN(C(C)C)CC1,13,16,-6,-2,1,9
Cc1cccc(C)c1NC(=O)CNC(=O)CN1C(=O)NC2(CCc3ccccc32)C1=O (configuration not stated),2,-3,-5,/,-13,/
Cc1ccc(Nc2ccccc2)cc1,6,8,2,5,-9,6
O=c1[nH]c2ccc(S(=O)(=O)N3CCN(Cc4ccccc4)CC3)cc2[nH]c1=O,1,-9,-20,35*,12,-4
Cc1ccc(CNC(=O)c2ccc(S(=O)(=O)N3CCCCC3)cc2)cc1,/,/,9,/,/,/
Cc1ccccc1N1CCN(C2CCCN(C(=O)c3cnsn3)C2)CC1 (configuration not stated),-5,-6,1,-3,9,4
O=C(NCCc1ccccc1)C(c1cccs1)N(C(=O)CCl)c1ccc(Cl)cc1 (configuration not stated),-3,-8,14,103*,-4,-1
C=C1N(C)c2cc([N+](=O)[O-])c(N)cc2C1(C)C,0,4,14,36*,7,-2
COc1ccc(N2C(=O)[C@@H]3[C@H](C2=O)[C@H]2c4ccccc4C=CN2[C@@H]3C(=O)Nc2ccccc2)cc1,-11,6,67*,22,-14,-12
Cc1cc(C(=O)CCl)c(C)n1-c1cccc(S(=O)(=O)N2CCOCC2)c1,-6,1,-2,94*,-11,-8
COc1cccc(/C=N/Nc2cc(Cl)nc(C)n2)c1O,2,-18,5,28,4,-2
C#CCOCCOCCOCCNc1nc(N2CCN(C(=O)C(Cc3ccc(O)cc3)n3cc(C(N)CC(C)C)nn3)CC2)nc(N2CCN(C(=O)C(Cc3cc4ccccc4[nH]3)n3cc(C(N)C(C)CC)nn3)CC2)n1 (configuration not stated),3,-2,20,-1,0,14
COC(=O)C1=C(C)N(CC2CC2)C(=NCc2cc(OC)c(OC)c(OC)c2)N[C@H]1c1ccccc1,-6,-18,-4,-1,-18,-2
SMILES,proCasp3 act,ZTA counter,Apaf-1 inh,GSTO1 inh,procasp7 counter,EBNA-1 inh
Cc1ccc(-c2cc3c(nn2)-c2ccccc2C3=O)cc1,-7,1,27,17,0,4
COc1ccc(Cc2nnc(Nc3ccccc3)s2)cc1Br,6,-11,19,36*,-6,-2
O=C(CSc1nnc2ccccn12)c1ccc(Cl)cc1,-5,-24,2,36*,-6,-3
CNc1ccc(Br)cc(C(=O)/C=C/c2cccc(OC)c2)c1=O,-4,0,18,36*,-4,10
N#Cc1ccc(C(=O)Nc2cc(C3CC3)nn2-c2ccccc2)cc1,8,1,-3,-2,-7,4
CCc1nn(CCCC(=O)NCc2ccccc2Br)c(=O)c2cc3occc3n12,5,16,46*,-3,-3,11
O=C(COC(=O)c1cc(S(=O)(=O)N2CCc3ccccc3C2)ccc1Cl)NCc1ccco1,-25,-14,43*,-7,-29,0
C=CCn1c(=O)c2ccccc2n2c(SCC(=O)c3ccccc3)nnc12,1,-2,9,36*,-6,4
c1ccc(-c2c(-c3ccccc3)n(Cc3ccco3)c3ncnc(NCCCn4ccnc4)c23)cc1,3,-3,42*,11,-7,-6
CCOC(=O)c1ccc(N2NC(=O)/C(=C/c3ccc(OC(=O)c4ccco4)c(OC)c3)C2=O)cc1,-4,2,12,37*,-15,-4
COc1ccc(NC(=O)c2cc(-c3cc(C)c(C)cc3O)n[nH]2)c(OC)c1,7,6,8,-2,3,8
O=[N+]([O-])c1cnc2ccccc2c1,-9,5,-2,6,-7,-4
COc1cc2c(cc1OC)C(c1ccccc1)N(S(C)(=O)=O)CC2 (configuration not stated),7,7,-5,-5,8,-5
CC(C)N(CC(=O)Nc1ccc(Cl)cc1C(F)(F)F)C(=O)CCl,-11,7,-12,66*,1,1
CCn1c(=S)sc2c(=O)n(CC(=O)NC(C)CCc3ccccc3)c(C)nc21 (configuration not stated),2,3,14,35*,2,2
Cc1ccc(NS(=O)(=O)c2ccccc2F)cc1S(=O)(=O)N1CCCCCC1,/,/,6,/,/,/
Cc1ccc2nc(-c3ccc(NS(=O)(=O)c4c(C)n(C)c(=O)n(C)c4=O)cc3)sc2c1,-11,-2,24,-10,-20,-4
c1ccc(-c2oc3ncnc(NCCCn4ccnc4)c3c2-c2ccccc2)cc1,3,-10,31,37*,-2,1
Cc1ccc2nc(-c3ccccc3)cn2c1,3,6,-4,-3,2,7
CC1CCN(C(=O)c2ccc(SCc3ccccc3F)c([N+](=O)[O-])c2)CC1,0,-6,19,1,-8,38*
COc1ccccc1Nc1nc(Cl)c(C=O)s1,-9,-10,-8,47*,-2,8
CC(=O)O/N=C1\C(=O)N(Cc2ccc(C)cc2)c2ccccc21,/,/,8,/,/,/
